The source of these data is ChEMBL document CHEMBL1154444, “2,3,5-Substituted tetrahydrofurans: COX-2 inhibitory activities of 5-hydroxymethyl-/carboxyl-2,3-diaryl-tetrahydro-furan-3-ols” (Eur J Med Chem, 2008).

Bounds are passed on as bounds.

Series [1] deals with Prostaglandin G/H synthase 2 (Ovis aries) (UniProt P79208). The following applies: at 10 µM.
Series [2] deals with Prostaglandin G/H synthase 1 (Ovis aries) (UniProt P05979).
Series [3] in a line: Partition coefficient, log P of the compound. The class given is physicochemical. The following applies: octanol/water. An outline of the steps: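 Calculated rather than measured, as one of several physico-chemical descriptors used in quantitative structure–activity correlation with COX-2 inhibition.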
Series [4] concerns the target Prostaglandin G/H synthase 1 (Ovis aries) (UniProt P05979). Conditions: at 1 µM.
In series [5] the target is Prostaglandin G/H synthase 2 (Ovis aries) (UniProt P79208). The following applies: at 1 µM.
A short description of series [6]: Selectivity ratio of IC50 for COX1 to IC50 for COX2. In short, it runs like this:
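Ovine COX-1 and COX-2 inhibitor screening kit. Reaction started with arachidonic acid and quenched with 1 M HCl. PGH2 reduced to PGF2α by SnCl2, then quantified by prostaglandin antiserum immunoassay read at 405 nm. Heat-inactivated enzymes (boiling water, 3 min) served as background. Compounds tested in duplicate. Selectivity taken as IC50(COX-1)/IC50(COX-2).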

Series [7] addresses Prostaglandin G/H synthase 2 (Ovis aries) (UniProt P79208).
Series [8] has as its system PC-3. Description: Anticancer activity against human PC3 cells. It is filed as functional.
The test system of series [9] is SN12C. Briefly: Anticancer activity against human SN12C cells at 10 uM. The class given is functional. An outline of the steps: (§1)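 Tested at NIH in the standard 59-human-tumor-cell-line panel, at five concentrations from 10^-4 to 10^-8 M. Read-out is percent growth inhibition of the named cell line at 10^-5 M.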
The subject of series [10] is PC-3. Briefly: Anticancer activity against human PC3 cells at 1 uM. It is filed as functional.
Series [11] has as its system NCI-H522. Briefly: Anticancer activity against human NCI-H522 cells at 10 uM. The class given is functional. In short, it runs like this: as §1

Chain of Prostaglandin G/H synthase 2 (Ovis aries) (P79208 whole entry, looked up): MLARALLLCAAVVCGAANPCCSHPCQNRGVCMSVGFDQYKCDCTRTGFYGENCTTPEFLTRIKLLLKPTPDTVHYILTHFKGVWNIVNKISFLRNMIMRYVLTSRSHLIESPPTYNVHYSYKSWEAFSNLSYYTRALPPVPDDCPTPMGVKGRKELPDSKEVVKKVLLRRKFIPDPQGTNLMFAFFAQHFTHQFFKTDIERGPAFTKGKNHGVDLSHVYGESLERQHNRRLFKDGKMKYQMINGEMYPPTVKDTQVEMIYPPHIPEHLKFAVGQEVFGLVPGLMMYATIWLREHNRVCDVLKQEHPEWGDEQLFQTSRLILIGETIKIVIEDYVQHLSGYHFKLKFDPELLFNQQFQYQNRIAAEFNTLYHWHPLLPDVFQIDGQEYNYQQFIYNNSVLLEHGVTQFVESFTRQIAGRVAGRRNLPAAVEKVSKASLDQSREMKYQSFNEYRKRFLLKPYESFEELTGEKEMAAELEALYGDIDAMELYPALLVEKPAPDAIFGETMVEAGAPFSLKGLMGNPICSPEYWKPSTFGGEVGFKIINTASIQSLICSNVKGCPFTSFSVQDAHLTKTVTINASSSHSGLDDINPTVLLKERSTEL
Chain of Prostaglandin G/H synthase 1 (Ovis aries) (P05979 whole entry, looked up): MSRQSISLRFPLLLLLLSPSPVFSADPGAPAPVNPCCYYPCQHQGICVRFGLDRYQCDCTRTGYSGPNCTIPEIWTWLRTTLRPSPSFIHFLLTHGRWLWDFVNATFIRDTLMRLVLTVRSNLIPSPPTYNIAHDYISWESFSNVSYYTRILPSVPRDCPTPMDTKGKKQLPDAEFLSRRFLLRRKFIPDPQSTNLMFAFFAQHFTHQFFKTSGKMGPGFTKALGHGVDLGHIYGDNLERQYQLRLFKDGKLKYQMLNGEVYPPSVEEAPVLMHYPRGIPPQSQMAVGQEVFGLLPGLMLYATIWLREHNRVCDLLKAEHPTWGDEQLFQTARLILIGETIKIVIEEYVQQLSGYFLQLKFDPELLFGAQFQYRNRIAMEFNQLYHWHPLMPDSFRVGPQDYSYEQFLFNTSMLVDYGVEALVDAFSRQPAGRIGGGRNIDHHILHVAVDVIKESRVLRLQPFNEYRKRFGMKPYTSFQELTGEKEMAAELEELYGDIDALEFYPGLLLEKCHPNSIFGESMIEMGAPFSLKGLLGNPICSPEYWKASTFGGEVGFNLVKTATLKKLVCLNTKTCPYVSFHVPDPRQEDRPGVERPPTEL

As to `O=C(O)[C@H]1C[C@](O)(c2ccccc2)[C@@H](c2ccccc2)O1` (relative stereo), the inhibition in series [1] was 69%; in series [4], -1.15%; in [5], 68%. Also, the 50% inhibitory concentration (IC50) was above 10 µM in series [2] and below 1 µM in series [7]. Also, the lipophilicity (logP) in [3] stood at 2.61. In addition, in series [6], the Ratio IC50 was above 10.
Regarding `OC[C@H]1C[C@](O)(c2ccc(F)cc2)[C@@H](c2ccc(F)cc2)O1`, the inhibition in series [1] worked out at 82%; in [4], 22%; in [5], 88%. For the same compound, the IC50 was above 10 µM in [2] and below 1 µM in series [7]. In addition, in series [3], the logP amounted to 2.78. In series [8], this compound displayed a GI50 of 95 µM. Further, the Ratio IC50 in series [6] was above 10.
On to `COc1ccc([C@H]2O[C@@H](CO)C[C@]2(O)c2ccc(OC)cc2)cc1`, for which the inhibition in series [1] was determined as 67%; in [4] it was 22%; in [5], 65%. Further, the IC50 in series [2] was above 10 µM; in series [7], below 1 µM. In addition, the logP in series [3] amounted to 2. The compound further showed a GI50 in series [8] of 93.3 µM. Further, in [6], the Ratio IC50 was above 10.
In the case of `O=C(O)[C@H]1C[C@](O)(c2ccc(F)cc2)[C@@H](c2ccc(F)cc2)O1` (relative stereo), the inhibition in series [1] is 90%; in [4], 30%; in series [5] it was 37%. The IC50 was above 10 µM in series [2] and 3.2 µM in [7]. The compound further returned a logP in series [3] of 2.89. Also, in [9], the inhibition at 10 µM came to 60%. Also, in series [6], the Ratio IC50 is above 3.1.
On to `OC[C@H]1C[C@](O)(c2ccc(Cl)cc2)[C@@H](c2ccc(Cl)cc2)O1`, for which the results for the inhibition in series [1], in [4] and in series [5] were 68%, 56% and 43%, respectively. For the same compound, the IC50 in [2] was below 10 µM; in [7], 3 µM. Further, the logP in series [3] was 3.54. Further, halving of growth in series [8] (GI50) required 19.9 µM. For the same compound, in series [6], the Ratio IC50 is below 3.3.
Consider `CS(=O)(=O)c1ccc(C2=C(c3ccccc3)C(=O)OC2)cc1` [ROFECOXIB], for which the inhibition at 1 µM in [10] was found to be 15%.
For the compound `CS(=O)(=O)c1ccc([C@H]2O[C@@H](CO)C[C@]2(O)c2ccc(S(C)(=O)=O)cc2)cc1`, the results for the inhibition in series [1], in [4] and in series [5] were 57%, 55% and 40%, respectively. The IC50 in [2] is below 10 µM; in series [7], 6.5 µM. This compound also showed a logP in series [3] of 0.792. In series [8], this compound displayed a GI50 of 100 µM. The Ratio IC50 in series [6] was below 1.5.
Take `O=C(O)[C@H]1C[C@](O)(c2ccccc2Cl)[C@@H](c2ccccc2Cl)O1` (relative stereo): the inhibition worked out at 82% in series [1], 34% in [4] and 37% in series [5]. The figures for the IC50 in series [2] and in [7] were above 10 µM and 3.5 µM, respectively. For the same compound, in series [11], the inhibition at 10 µM was determined as 72%. This compound yielded a logP in series [3] of 3.65. The Ratio IC50 in [6] was above 2.8.
On to `O=C(O)[C@H]1C[C@](O)(c2ccc(Cl)cc2)[C@@H](c2ccc(Cl)cc2)O1` (relative stereo), for which the inhibition in series [1] worked out at 94%; in series [4], 55%; in series [5], 30%. The IC50 was below 10 µM in series [2] and 3.8 µM in [7]. The compound also yielded a logP in series [3] of 3.65. Besides, the Ratio IC50 in series [6] is below 2.6.
For the compound `OC[C@H]1C[C@](O)(c2ccccc2)[C@@H](c2ccccc2)O1`, the inhibition in [1] was 77%; in [4], 2.8%; in [5], 28%. For the same compound, the IC50 in [2] is above 10 µM; in [7] it was 5.1 µM. Further, in series [3], the logP turned out to be 2.5. The Ratio IC50 in series [6] was above 1.96.
As to `Cc1ccc(-c2cc(C(F)(F)F)nn2-c2ccc(S(N)(=O)=O)cc2)cc1` [CELECOXIB], halving of growth in series [8] (GI50) required 47 µM.
With `OC[C@H]1C[C@](O)(c2ccccc2Cl)[C@@H](c2ccccc2Cl)O1`, the inhibition in series [1] was 68%; in series [4] it was 73%; in series [5] it was 67%. Moreover, the values for the IC50 in series [2] and in [7] were below 10 µM and below 1 µM, respectively. In [3], this compound gave a logP of 3.54. For the same compound, halving of growth in series [8] (GI50) required 22 µM.

A word on the inhibition: it is the drop in the measured response relative to a control, in per cent. Broadly, the IC50 is the point on the concentration scale where inhibition reaches its midpoint. A lower IC50 goes with greater potency. As a reminder, the logP is the decadic logarithm of the partition coefficient of the neutral form, usually between octanol and water. The GI50 is the concentration giving 50% growth inhibition. Low readings indicate more potent growth inhibition, high ones less potent growth inhibition.
